Most compounds without a hit are left out; they make up all but 5.9% or so of the library.
Measles CPE: compounds protecting cells from measles virus cytopathic effect, primary screen, measles RdRp inhibitor project, single point, MLSMR library, absorbance; protection (pct of control), % at 4 µM; actives 1.5% (n = 140,000); Measles virus-infected cells, CPE protection; in the data active = protection mostly above about 24%, no sharp cut-off; inactive = mostly below about 26%
Phagocytosis inh: inhibitors of macrophage phagocytosis, primary screen, imaging, J774A.1 cells, IgG beads | J774A.1 macrophage IgG-bead phagocytosis | inhibition, % at 5 µM | actives 0.07% (n = 110,000) | AID 1029, 2008;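 active = inhibition above the mean of the plate negative controls plus 5 SD, cut at about 13% in these data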;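 also: phagocytic index as fraction of beads internalized from green versus red external bead signal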
PTK2B oligo ant: antagonists of Pyk2 self-association, primary screen, Q293 cells, FERM NanoBiT luminescence, HTS | actives 0.83% (n = 99,000) | hits give low values | Protein-tyrosine kinase 2-beta (Homo sapiens), Q14289 | z-score (the deposit names both 25 µM and 10 µM);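 active = Z-score of -3 or lower, scaled per plate to the spread of control and sample wells; inactive = z-score above -3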;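 also: negative z-score means lost luminescence so less FERM oligomerization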
Cav32 inh: Cav3.2 calcium influx blockers – cell-based, Fluo-4 calcium fluorescence, FDSS, MLSMR library, primary screen; actives 4% (n = 100,000); Cav3.2-expressing cells; hits give low values; AID 449739, 2010; B-score at 10 µM;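 active = single-dose well whose peak fluorescence ratio is a statistical outlier from its plate by either plate-standardised score or position-corrected B-score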
DAT uptake mod: changed hDAT dopamine uptake under cocaine IC80, either direction, primary screen, cocaine antagonist project, cell-based, LLC-PK1 hDAT, [14C]-dopamine uptake, MLSMR | actives 1.3% (n = 110,000) | LLC-PK1 hDAT cells, [14C]-dopamine uptake with cocaine IC80; actives deviate in either direction | Sodium-dependent dopamine transporter (Homo sapiens), Q01959 | B-score at 10 µM;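 active = Z score or B-score, a plate-position-corrected score, falls beyond the plate's 99.7% confidence bounds, in either direction; inactive = both scores lie inside the 99.7% bounds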
HIV Rev-RRE inh: HIV-1 Rev-RRE binding inhibitors, primary screen, biochemical, FRET, protein-RNA interaction | P05866 | Rev peptide-RRE RNA binding | inhibition, % at 8 µM | actives 0.79% (n = 97,000) | AID 704, 2007;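 active = inhibition above the screen-wide mean plus 3 SD, cut at about 35% in these data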
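Assay system: Labelled RRE RNA duplex and labelled Rev peptide | Times: 5 min preincubation and 15 min binding, 25 °C | Detection: FRET, ex 480 nm, em 540 and 671 nm | Evaluation: % inhibition of FRET ratio versus controls | Benchmarks: DMSO wells as 0% and neomycin B wells as 100% inhibition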
Numbers stand for hits.

Screening CC1CC(N(C(=O)c2ccco2)c2ccccc2)c2ccccc2N1 (configuration not stated) returned Measles CPE inactive, Phagocytosis inh inactive, PTK2B oligo ant inactive, Cav32 inh -4.3, DAT uptake mod inactive and HIV Rev-RRE inh inactive.
Screening Cc1cccc(N2CCN(S(=O)(=O)c3ccc(S(=O)(=O)N4CCCC4)cc3)CC2)c1C returned Measles CPE inactive, PTK2B oligo ant inactive and HIV Rev-RRE inh inactive.
`COC(=O)[C@H]1C[C@@H]1[C@H](NC(=O)c1cc(C)on1)c1ccccc1` gave Measles CPE inactive, Cav32 inh inactive and DAT uptake mod inactive.
CCN(CC)C(=O)C(Sc1ccccc1)c1ccccc1 (configuration not stated) was read as Measles CPE 60.8, Phagocytosis inh inactive, PTK2B oligo ant inactive, Cav32 inh inactive, DAT uptake mod inactive and HIV Rev-RRE inh inactive.
O=C(Nc1ccccc1Cl)c1cc(S(=O)(=O)N2CCCCC2)ccc1N1CCOCC1 was read as Measles CPE inactive, PTK2B oligo ant inactive, Cav32 inh -6.3, DAT uptake mod inactive and HIV Rev-RRE inh inactive.
`CCOC(=O)N1C=CC(C)=C[C@@H]2[C@@H](N3C(=O)c4ccccc4C3=O)C(=O)N21` gave Measles CPE inactive and Phagocytosis inh inactive.
CCOc1ccc(Cl)cc1S(=O)(=O)N1CCN(c2ccc(C)c(C)c2)CC1 was read as Measles CPE inactive, PTK2B oligo ant inactive, Cav32 inh inactive, DAT uptake mod inactive and HIV Rev-RRE inh inactive.
Cn1c(N2CCN(c3ccccn3)CC2)nc2c1c(=O)n(Cc1ccc(Cl)cc1)c(=O)n2C was read as Measles CPE inactive, Phagocytosis inh inactive, PTK2B oligo ant inactive, Cav32 inh -3.3 and DAT uptake mod inactive.
Screening ClC(Cl)(c1nnnn1-c1ccccc1)c1nnnn1-c1ccccc1 returned Measles CPE inactive and Phagocytosis inh inactive.
Cc1ccc(Cl)cc1N1CCN(C(=O)c2cc3c(=O)[nH]c4ccccc4c3n2C)CC1 was read as Measles CPE inactive and Phagocytosis inh inactive.
`O=C(Cn1c(=O)sc2ccccc21)Nc1ccccc1` gave Measles CPE inactive, Phagocytosis inh inactive, PTK2B oligo ant inactive, Cav32 inh inactive, DAT uptake mod inactive and HIV Rev-RRE inh inactive.
Screening Cc1nn(C)cc1CN(C)C(=O)c1nn2c(c1Cl)NC(c1cccs1)CC2C(F)(F)F (configuration not stated) returned Measles CPE inactive, Phagocytosis inh inactive, PTK2B oligo ant inactive, Cav32 inh inactive, DAT uptake mod 3.5 and HIV Rev-RRE inh inactive.
`Cc1nnc(SCC(=O)NCc2ccc3c(c2)OCO3)s1` gave Measles CPE inactive, Phagocytosis inh inactive, PTK2B oligo ant inactive, Cav32 inh inactive, DAT uptake mod inactive and HIV Rev-RRE inh inactive.
Cc1ccccc1OCCC(=O)NCCc1ccc(S(N)(=O)=O)cc1 was read as Measles CPE inactive and Phagocytosis inh inactive.
`Cc1nn(-c2c(Cl)cc(Cl)cc2Cl)c(=O)c2ccccc12` gave Measles CPE inactive, Phagocytosis inh inactive, PTK2B oligo ant inactive, Cav32 inh -4.97, DAT uptake mod inactive and HIV Rev-RRE inh inactive.
For COC(=O)c1cnc(SC)nc1C the results were Measles CPE inactive, Phagocytosis inh inactive, PTK2B oligo ant inactive, DAT uptake mod inactive and HIV Rev-RRE inh inactive.
For CC(C)C(=O)NC(=S)Nc1ccc(S(=O)(=O)N(C)Cc2ccccc2)cc1 the results were Measles CPE inactive, Phagocytosis inh inactive, PTK2B oligo ant inactive, Cav32 inh -5.7, DAT uptake mod inactive and HIV Rev-RRE inh inactive.
`CC(C)C(=O)NC(=S)Nc1ccc(S(=O)(=O)N(C)C)cc1` gave Measles CPE inactive and Phagocytosis inh inactive.
`O=C(NCc1ccc(OC(F)(F)F)cc1)C1CC(c2cccc(F)c2)=NO1` (configuration not stated) gave Cav32 inh -3.2 and DAT uptake mod inactive.
`C/C(=N\NC(=O)C(=O)Nc1cccc(Cl)c1C)c1ccncc1` gave Measles CPE inactive, Phagocytosis inh inactive and PTK2B oligo ant inactive.
For Clc1ccc(OCCN2CCOCC2)cc1Cl the results were Measles CPE inactive, Phagocytosis inh inactive, PTK2B oligo ant inactive, Cav32 inh -4, DAT uptake mod inactive and HIV Rev-RRE inh inactive.
Screening Cn1cccc1Cc1nnc(SCC(=O)Nc2ccc3c(c2)OCCO3)n1-c1ccc(F)cc1 returned Measles CPE inactive, Phagocytosis inh inactive, Cav32 inh -7.7 and DAT uptake mod inactive.
`COc1ccc(N2CCN(c3ncnc4c3[nH]c3ccccc34)CC2)cc1` gave Measles CPE inactive, Phagocytosis inh inactive, PTK2B oligo ant -3.47, Cav32 inh inactive, DAT uptake mod inactive and HIV Rev-RRE inh inactive.
C=CCn1c(SCc2nc(N)nc(N(C)C)n2)nnc1-c1cccnc1 was read as Measles CPE 36.0, Phagocytosis inh inactive, PTK2B oligo ant inactive and HIV Rev-RRE inh inactive.
For Cc1ccc(CNc2ccc3c(c2)OCO3)cc1 the results were Measles CPE inactive, Phagocytosis inh inactive, PTK2B oligo ant inactive, Cav32 inh inactive, DAT uptake mod inactive and HIV Rev-RRE inh 75.
Screening NC(=O)c1ccccc1Nc1nc(NCCO)nc(N2CCCC2)n1 returned Cav32 inh inactive and DAT uptake mod inactive.
Screening CCN(CC)C(=O)c1[nH]cnc1C(=O)N[C@@H](CC(C)C)C(=O)OCc1ccccc1 returned Cav32 inh inactive and DAT uptake mod inactive.
For O=C(Cn1ncc2ccccc21)N1CCc2ccccc21 the results were Measles CPE 45, Phagocytosis inh inactive, Cav32 inh inactive and DAT uptake mod inactive.
CC(C)C(CCNC(=O)CC(Cc1ccccc1)c1ccco1)c1ccco1 (configuration not stated) was read as Measles CPE inactive, PTK2B oligo ant inactive, Cav32 inh -6.8, DAT uptake mod inactive and HIV Rev-RRE inh inactive.
Cc1n[nH]c(C)c1CCOc1ccc(C(C)C)cc1 was read as Measles CPE inactive, Phagocytosis inh inactive, PTK2B oligo ant inactive, Cav32 inh -5.39, DAT uptake mod inactive and HIV Rev-RRE inh inactive.
O=C(NCCc1ccccc1)[C@@H]1CC=C[C@@H]2CCN(Cc3ccccc3)C(=O)[C@@H]21 was read as Cav32 inh inactive and DAT uptake mod inactive.
Screening COc1nc(N=C(N)N)nc2ccc(C)cc12 returned Measles CPE inactive and Phagocytosis inh inactive.

Bioassay records: PubChem BioAssay, several laboratories
